Bounds are passed on as bounds.

One series concerns M21. As to the kind of experiment: Cytotoxicity against human M21 cells after 48 hrs by SRB assay. It counts as functional, cell-based. The settings on record: M21, 48 h. The gist of the method: (§1)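 NCI sulforhodamine B protocol. Cells were grown in high-glucose DMEM with 5% FBS and seeded per well at 4 × 10^3 (HT-29), 3.5 × 10^3 (M21) or 3 × 10^3 (MCF-7), then allowed 24 h to attach. Serial dilutions from 200 μM to 780 nM final were applied in DMSO <0.5% for 48 h. Cells were fixed with cold TCA (10% final) and stained with SRB, with absorbance read at 530–568 nm. Growth inhibition was computed against day-0 plates, giving the 50% inhibitory concentration. At least two experiments in triplicate, CV <10%.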
In general terms: The SRB assay estimates cell density from bound dye.

A further series relates to HT-29. As to the kind of experiment: Cytotoxicity against human HT-29 cells after 48 hrs by SRB assay. It counts as functional, cell-based. The settings on record: HT-29, 48 h. The method in brief:
as §1

The test system of a further series is MCF7. As to the kind of experiment: Cytotoxicity against human MCF7 cells after 48 hrs by SRB assay. To be noted: MCF7, 48 h. Format: functional, cell-based. The gist of the method:
as §1

Series [1] deals with Jurkat. Kind of series: Cell cycle arrest in human Jurkat E6-1 cells assessed as accumulation at G2/M phase at 19 uM after 24 hrs by FACS flow cytometry. It counts as functional. The method in brief:
(§2)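 Jurkat E6 cells grown in RPMI 1640 with 10% FBS at 37 °C, 5% CO2. Compounds were serially diluted in medium starting 50% above the M21 IC50. 4.0 × 10^5 cells were exposed for 24 h, then washed and spiked with chicken red blood cells as internal standard. Cells were fixed in ice-cold ethanol, stained with 1 μg/mL DAPI on ice for 1 h, and phase distribution was read by flow cytometry. The control was 0.5% DMSO.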

For series [2], the system named is Jurkat. As to the kind of experiment: Cell cycle arrest in human Jurkat E6-1 cells assessed as accumulation at G0/G1 phase at 19 uM after 24 hrs by FACS flow cytometry. It counts as functional. The method in brief:
(§3)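 Jurkat E6 cells cultured in RPMI 1640 with 10% FBS at 37 °C, 5% CO2. Compounds serially diluted in medium, starting 50% above the M21 IC50. 4.0 × 10^5 cells were exposed for 24 h. Cells were washed with PBS, chicken red blood cells added as internal standard, and fixed in ice-cold EtOH. After 1 h on ice in PBS with 1 μg/mL DAPI, phase distribution was read by flow cytometry. DMSO-treated cells served as control.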
In general terms: In flow cytometry, cells or beads pass a laser one at a time.

Series [3] has as its system Jurkat. As to the kind of experiment: Cell cycle arrest in human Jurkat E6-1 cells assessed as accumulation at S phase at 19 uM after 24 hrs by FACS flow cytometry. Format: functional. The method in brief:
as §2

The test system of series [4] is Jurkat. As to the kind of experiment: Cell cycle arrest in human Jurkat E6-1 cells assessed as accumulation at G2/M phase at 200 uM after 24 hrs by FACS flow cytometry. Format: functional. The gist of the method:
as §2

Series [5] deals with Jurkat. Kind of series: Cell cycle arrest in human Jurkat E6-1 cells assessed as accumulation at G0/G1 phase at 200 uM after 24 hrs by FACS flow cytometry. Format: functional. The gist of the method:
as §3

In series [6] the test system is Jurkat. As to the kind of experiment: Cell cycle arrest in human Jurkat E6-1 cells assessed as accumulation at S phase at 200 uM after 24 hrs by FACS flow cytometry. It counts as functional. The gist of the method:
as §2

Series [7] has as its system Jurkat. Kind of series: Cell cycle arrest in human Jurkat E6-1 cells assessed as accumulation at G0/G1 phase at 23 uM after 24 hrs by FACS flow cytometry. It counts as functional. The method in brief: as §3
Series [8] has as its system Jurkat. Kind of series: Cell cycle arrest in human Jurkat E6-1 cells assessed as accumulation at S phase at 23 uM after 24 hrs by FACS flow cytometry. It counts as functional. The gist of the method:
as §2

Series [9] relates to Jurkat. As to the kind of experiment: Cell cycle arrest in human Jurkat E6-1 cells assessed as accumulation at G2/M phase at 23 uM after 24 hrs by FACS flow cytometry. Format: functional. The gist of the method:
as §2

Series [10] relates to Jurkat. Kind of series: Cell cycle arrest in human Jurkat E6-1 cells assessed as accumulation at G2/M phase at 30 uM after 24 hrs by FACS flow cytometry. It counts as functional. The gist of the method:
as §2

In series [11] the test system is Jurkat. Kind of series: Cell cycle arrest in human Jurkat E6-1 cells assessed as accumulation at S phase at 30 uM after 24 hrs by FACS flow cytometry. Format: functional. The gist of the method:
(§4)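 Jurkat E6 T-lymphoblasts in RPMI 1640 with 10% FBS, 37 °C, 5% CO2. […] Chicken red blood cells were added as internal standard. Cells were fixed in ice-cold EtOH and stained with 1 μg/mL DAPI on ice for 1 h before flow cytometry of phase distribution. Vehicle control was 0.5% DMSO.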

Series [12] has as its system Jurkat. As to the kind of experiment: Cell cycle arrest in human Jurkat E6-1 cells assessed as accumulation at G0/G1 phase at 30 uM after 24 hrs by FACS flow cytometry. It counts as functional. The gist of the method: as §3
Series [13] relates to Jurkat. As to the kind of experiment: Cell cycle arrest in human Jurkat E6-1 cells assessed as accumulation at G0/G1 phase at 176 uM after 24 hrs by FACS flow cytometry. Format: functional. The gist of the method: as §3
The subject of series [14] is Jurkat. Kind of series: Cell cycle arrest in human Jurkat E6-1 cells assessed as accumulation at S phase at 176 uM after 24 hrs by FACS flow cytometry. It counts as functional. The method in brief: as §2
The test system of series [15] is Jurkat. Kind of series: Cell cycle arrest in human Jurkat E6-1 cells assessed as accumulation at G2/M phase at 176 uM after 24 hrs by FACS flow cytometry. It counts as functional. The method in brief:
as §2

For series [16], the system named is Jurkat. As to the kind of experiment: Cell cycle arrest in human Jurkat E6-1 cells assessed as accumulation at G2/M phase at 43 uM after 24 hrs by FACS flow cytometry. It counts as functional. The method in brief: as §2
Series [17] relates to Jurkat. As to the kind of experiment: Cell cycle arrest in human Jurkat E6-1 cells assessed as accumulation at S phase at 43 uM after 24 hrs by FACS flow cytometry. Format: functional. The method in brief:
as §4

Series [18] has as its system Jurkat. Kind of series: Cell cycle arrest in human Jurkat E6-1 cells assessed as accumulation at G0/G1 phase at 43 uM after 24 hrs by FACS flow cytometry. It counts as functional. The method in brief:
as §3

Series [19] has as its system Jurkat. Kind of series: Cell cycle arrest in human Jurkat E6-1 cells assessed as accumulation at S phase at 59 uM after 24 hrs by FACS flow cytometry. It counts as functional. The gist of the method: as §4
For series [20], the system named is Jurkat. Kind of series: Cell cycle arrest in human Jurkat E6-1 cells assessed as accumulation at G0/G1 phase at 59 uM after 24 hrs by FACS flow cytometry. Format: functional. The gist of the method: as §3
The subject of series [21] is Jurkat. As to the kind of experiment: Cell cycle arrest in human Jurkat E6-1 cells assessed as accumulation at G2/M phase at 59 uM after 24 hrs by FACS flow cytometry. Format: functional. The method in brief: as §2
A further series relates to HT-1080. As to the kind of experiment: Antitumor activity against human HT1080 cells xenografted in chicken chorioallantoic membrane assessed as inhibition of tumor growth at 1 ug per egg, iv administered on day 11 measured on day 17 by CAM assay. It counts as functional. The method in brief: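 HT-1080 fibrosarcoma cells (3.5 × 105/egg) were applied onto freshly exposed CAM of fertilized chicken eggs. On day 11, drug from a DMSO stock was diluted in Cremophor EL/99% ethanol/PBS (1/1/14 v/v) and 100 μL was injected into a vein under the CAM. Groups of 10–12 eggs were kept to day 17, embryos were euthanized at 4 °C for ≥4 h, and tumor wet weight was recorded.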
(In general: A xenograft is tissue or cells of one species grown in another, often human tumour cells in immunodeficient mice.)

A short description of series [22]: Toxicity in fertilized chicken embryo assessed as mortality rate at 1 ug per egg, iv administered on day 11 measured on day 17 by CAM assay. It counts as organism-based, Gallus gallus. The settings on record: in vivo, read-out: Activity. The gist of the method:
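Fertilized chicken eggs grafted on the CAM with HT-1080 cells (3.5 × 105/egg) received a 100 μL intravenous injection under the CAM on day 11. The drug was diluted in Cremophor EL/99% ethanol/PBS (1/1/14 v/v). Groups held 10–12 eggs and were incubated until day 17, when dead embryos and signs of toxicity were counted per group.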

Regarding `CCc1ccccc1OS(=O)(=O)c1cccc(NC(=O)NCCCl)c1`, the IC50 in the series with M21 came to 4.8 µM; with HT-29, 4.3 µM; in the series on MCF7 it was 5.3 µM.
As for `CCc1ccccc1OS(=O)(=O)c1cccc(NC(=O)NCCCCl)c1`, the Activity is recorded as 17% in the series on Jurkat [1], 45% in the series with Jurkat [2] and 38% in the series with Jurkat [3]. For the same compound, the half-inhibitory concentration (IC50) in the series with M21 turned out to be 24 µM.
With `CCc1ccccc1NS(=O)(=O)c1cccc(NC(=O)NCCCCl)c1`, the IC50 in the series on M21 is greater than 200 µM; in the series with HT-29, 96 µM; in the series with MCF7 it was 43 µM. The values for the Activity in the series on Jurkat [4], in the series on Jurkat [5] and in the series with Jurkat [6] were 15%, 50% and 35%, respectively.
For the compound `CCCc1ccccc1NS(=O)(=O)c1cccc(NC(=O)NCC)c1`, the IC50 stood at 60 µM in the series on M21, 41 µM with HT-29 and 40 µM in the series on MCF7. The results for the Activity in the series with Jurkat [7], in the series with Jurkat [8] and in the series with Jurkat [9] were 39%, 43% and 18%, respectively.
On to `CCCc1ccccc1NS(=O)(=O)c1ccc(NC(=O)NCC)cc1`, for which the IC50 came out at 41 µM in the series on M21, 32 µM in the series on HT-29 and 37 µM in the series on MCF7. For the same compound, the Activity worked out at 46% in the series on Jurkat [10], 35% with Jurkat [11] and 19% in the series on Jurkat [12].
Consider `CCNC(=O)Nc1ccc(S(=O)(=O)Nc2ccccc2C)cc1`, for which the IC50 in the series on M21, with HT-29 and in the series with MCF7 was greater than 200 µM each time. The Activity with Jurkat [13] came out at 31%; in the series on Jurkat [14] it was 55%; with Jurkat [15], 14%.
Regarding `CCCc1ccccc1OS(=O)(=O)c1cccc(NC(=O)NCC)c1`, in the series on M21, the half-maximal inhibitory concentration (IC50) turned out to be 25 µM. The Activity with Jurkat [7] is reported as 46%; in the series with Jurkat [8], 44%; in the series on Jurkat [9], 10%.
As for `Cc1ccccc1NS(=O)(=O)c1ccc(NC(=O)NCCCCl)cc1`, the IC50 is greater than 200 µM in the series on M21, 64 µM with HT-29 and greater than 200 µM in the series with MCF7. For the same compound, the Activity with Jurkat [4] is on record as 15%; in the series with Jurkat [5] it was 47%; in the series with Jurkat [6], 38%.
As for `CCNC(=O)Nc1cccc(S(=O)(=O)Nc2ccccc2CC)c1`, the half-inhibitory concentration (IC50) is greater than 100 µM in the series with M21, 15 µM in the series on HT-29 and 48 µM in the series on MCF7. In addition, the Activity with Jurkat [16] was 19%; in the series on Jurkat [17] it was 41%; in the series on Jurkat [18] it was 40%.
For the compound `CCc1ccccc1NS(=O)(=O)c1ccc(NC(=O)NCCCCl)cc1`, the IC50 in the series on M21, in the series with HT-29 and in the series with MCF7 was greater than 200 µM in each case. Besides, the Activity with Jurkat [4] is 16%; with Jurkat [5] it was 45%; with Jurkat [6], 39%.
On to `Cc1ccc(OS(=O)(=O)c2ccc(NC(=O)NCCCl)cc2)cc1`, for which the results for the Activity with Jurkat [1], in the series with Jurkat [2] and in the series with Jurkat [3] were 11%, 32% and 57%, respectively. In addition, the IC50 in the series on M21 was 21 µM; in the series with HT-29, 30 µM; with MCF7, 33 µM.
The compound `CCNC(=O)Nc1ccc(S(=O)(=O)Nc2ccccc2CC)cc1` had an IC50 in the series on M21 of 90 µM. Besides, the Activity in the series with Jurkat [19] came to 41%; in the series with Jurkat [20] it was 21%; in the series on Jurkat [21], 38%.
Turning to `CN(C)c1ccc(OS(=O)(=O)c2ccc(NC(=O)NCCCl)cc2)cc1`, the IC50 with M21 was 43 µM; with HT-29, 39 µM; in the series with MCF7, 58 µM. The values for the Activity in the series on Jurkat [7], in the series with Jurkat [8] and in the series with Jurkat [9] were 51%, 40% and 9%, respectively.
On to `COc1ccc(/C=C\c2cc(OC)c(OC)c(OC)c2)cc1O` [COMBRETASTATIN A4], for which the TGI in the series on HT-1080 was determined as 49%. For the same compound, the mortality at 6 days in [22] is 21%.

Usually IC50 stands for the concentration at which inhibition is half-maximal. What is called TGI is the reduction of tumour growth relative to the control group.

For the origin of these results see ChEMBL document CHEMBL2163200, “Synthesis, biological evaluation, and structure-activity relationships of novel substituted N-phenyl ureidobenzenesulfonate derivatives blocking cell cycle progression in S-phase and inducing DNA double-strand breaks” (J Med Chem, 2012).
